In brackets after ≈: the same amount, converted by molar mass.
Legend:
[1] = tested on: Mycobacterium tuberculosis; assay: Antimicrobial activity against Mycobacterium tuberculosis deltacydKO/A317T mutant under GAST/Fe medium assessed as growth inhibition after 14 days by alamar blue assay; type: functional
Outline: (§1)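 Broth microdilution in GAST/Fe medium against fully virulent Mtb H37RvMa or its derived strains (cytochrome bd oxidase deletion ΔcydKO; qcrB Ala317Thr point mutant). Plates were incubated 14 days, growth was read by Alamar Blue, and MIC90 was taken as the potency value.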

[2] = tested on: Mycobacterium tuberculosis; assay: Antimicrobial activity against Mycobacterium tuberculosis deltacydKO mutant under GAST/Fe medium assessed as growth inhibition after 14 days by alamar blue assay; type: functional; outline: as §1

Row | Compound | MIC90 [1] [µM] | MIC90 [2] [µM]
1 | CCOC(=O)c1nc(C)c2c(c1N)C(=O)N(Cc1ccccc1)C2=O | >10 | 0.019 (≈ 0.00645 µg/mL)
2 | Cc1noc(-c2nc(C)c3c(c2N)C(=O)N(Cc2cccc(OC(F)(F)F)c2)C3=O)n1 | >10 | <0.019
3 | Cc1nc(C(=O)OC2CC2)c(N)c2c1C(=O)N(Cc1ccccc1)C2=O | >10 | 0.039 (≈ 0.0137 µg/mL)
4 | COc1cccc(CN2C(=O)c3c(C)nc(-c4nc(C)no4)c(N)c3C2=O)c1 | >10 | 0.039 (≈ 0.0148 µg/mL)
5 | CCOC(=O)c1nc(C)c2c(c1N)C(=O)N(Cc1ccccc1)C2O (configuration not stated) | >10 | 0.019 (≈ 0.00649 µg/mL)
6 | Cc1noc(-c2nc(C)c3c(c2N)C(=O)N(Cc2cccc(Cl)c2)C3=O)n1 | >10 | <0.019

Reference: ChEMBL document CHEMBL3734652, “Pyrrolo[3,4-c]pyridine-1,3(2H)-diones: A Novel Antimycobacterial Class Targeting Mycobacterial Respiration” (J Med Chem, 2015)
